This passage reports IC50 and Activity results from ChEMBL document CHEMBL1221269, “Synthesis of 3,3-diindolyl oxyindoles efficiently catalysed by FeCl3 and their in vitro evaluation for anticancer activity” (Bioorg Med Chem Lett, 2010).

Common to all, as to format: functional, cell-based
For one experiment, the system named is A549. Kind of experiment: Cytotoxicity against human A549 cells after 48 hrs by MTT assay. The following applies: A549, 48 h. The essentials:
(§1)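 Cells seeded at 2.0×10^4 per well in 96-well plates, exposed to a range of test concentrations for 48 h. Medium then replaced with fresh medium containing MTT at 100 µg/mL for 2–3 h. Formazan dissolved in DMSO, OD read at 540 nm with 620 nm reference. Viability taken as treated vs untreated absorbance. IC50 in µM, mean of three separate experiments. Highest concentration tested 100 µM.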

The subject of a further experiment is HepG2. As to the kind of experiment: Cytotoxicity against human HepG2 cells after 48 hrs by MTT assay. The following applies: HepG2, 48 h. Summed up: as §1
A general note: Tetrazolium assays rely on reduction of a dye to a coloured formazan, in cell work by metabolically active cells.

For a further experiment, the system named is SK-N-SH. Kind of experiment: Cytotoxicity against human SK-N-SH cells after 48 hrs by MTT assay. Summed up:
as §1

The test system of the next experiment is DU-145. Kind of experiment: Cytotoxicity against human DU145 cells after 48 hrs by MTT assay. The following applies: DU-145, 48 h. Summed up:
as §1

The test system of experiment [1] is MCF7. Kind of experiment: Cytotoxicity against human MCF7 cells after 48 hrs by MTT assay. The following applies: MCF7, 48 h. The essentials:
as §1

Experiment [2] concerns MCF7. As to the kind of experiment: Cytotoxicity against human MCF7 cells at up to 100 uM after 48 hrs by MTT assay. Summed up:
as §1

Active and inactive are the calls of the source. No cut-off for these calls is given here.

What is called IC50 is the concentration that inhibits the measured activity by half. Read a high IC50 as lower potency. For the compound `COc1ccc2c(C3(c4c[nH]c5cc(OC)ccc45)C(=O)Nc4ccccc43)c[nH]c2c1`, the IC50 is 7.8 µM in the experiment with A549; 12 µM in the experiment with HepG2; 13.6 µM in the experiment with SK-N-SH; 1.2 µM with DU-145; 45.4 µM in the experiment with MCF7 [1].

In the case of `COc1ccc2c(C3(c4c[nH]c5cc(OC)ccc45)C(=O)Nc4ccc(F)cc43)c[nH]c2c1`, the IC50 was determined as 14.4 µM in the experiment on A549; 16 µM in the experiment with HepG2; 4.1 µM with SK-N-SH; 13.1 µM in the experiment with DU-145; 12 µM with MCF7 [1].

As to `Cn1cc(C2(c3cn(C)c4ccccc34)C(=O)Nc3ccccc32)c2ccccc21`, the IC50 amounted to 10.1 µM in the experiment with A549, 12 µM in the experiment on HepG2, 5.1 µM in the experiment with SK-N-SH and 5.6 µM in the experiment with DU-145. Besides, the result in the experiment with MCF7 [2] was inactive.

In the case of `O=C1Nc2ccccc2C1(c1c[nH]c2ccc(Br)cc12)c1c[nH]c2ccc(Br)cc12`, the IC50 in the experiment on A549 turned out to be 8 µM; in the experiment on HepG2, 15.8 µM; in the experiment on SK-N-SH, 13.2 µM; in the experiment on DU-145, 3.6 µM; in the experiment with MCF7 [1] it was 46.8 µM.

With `O=C1Nc2ccc(F)cc2C1(c1c[nH]c2ccc([N+](=O)[O-])cc12)c1c[nH]c2ccc([N+](=O)[O-])cc12`, the IC50 is 7.7 µM in the experiment on A549, 23.8 µM in the experiment on HepG2, 6.8 µM in the experiment with SK-N-SH and 7.5 µM with DU-145. Further, in the experiment with MCF7 [2], the outcome was inactive.

As for `COc1cccc2[nH]cc(C3(c4c[nH]c5cccc(OC)c45)C(=O)Nc4ccc(F)cc43)c12`, the IC50 in the experiment with A549 is 7.8 µM; with HepG2, 18 µM; in the experiment on SK-N-SH, 12.1 µM; in the experiment on DU-145 it was 9.4 µM; with MCF7 [1] it was 7.5 µM.

As for `O=C1Nc2ccccc2C1(c1c[nH]c2ccc([N+](=O)[O-])cc12)c1c[nH]c2ccc([N+](=O)[O-])cc12`, the IC50 stood at 10.3 µM in the experiment on A549, 23.4 µM in the experiment on HepG2, 11.8 µM with SK-N-SH and 8 µM in the experiment with DU-145. Moreover, in the experiment with MCF7 [2], the outcome was inactive.

On to `COc1cccc2[nH]cc(C3(c4c[nH]c5cccc(OC)c45)C(=O)Nc4ccccc43)c12`, for which the IC50 in the experiment on A549 stood at 15.3 µM; in the experiment with HepG2, 9 µM; with SK-N-SH, 4.7 µM; with DU-145, 5 µM; in the experiment with MCF7 [1], 14.1 µM.

Consider `O=C1Nc2ccccc2C1(c1c[nH]c2ccccc12)c1c[nH]c2ccccc12`, for which the IC50 in the experiment on A549 worked out at 8.6 µM; in the experiment with HepG2, 20.4 µM; in the experiment on SK-N-SH, 11.3 µM; with DU-145 it was 8.7 µM; with MCF7 [1], 49.8 µM.

As to `COc1ccc2[nH]cc(C3(c4c[nH]c5ccc(OC)cc45)C(=O)Nc4ccccc43)c2c1`, the IC50 in the experiment with A549 is 11.2 µM; in the experiment on HepG2, 30.2 µM; in the experiment with SK-N-SH it was 3.9 µM; with DU-145 it was 2.2 µM; in the experiment on MCF7 [1], 33.6 µM.

For the compound `O=C1Nc2ccc(F)cc2C1(c1c[nH]c2ccc(Br)cc12)c1c[nH]c2ccc(Br)cc12`, the IC50 turned out to be 10.3 µM with A549; 12.8 µM with HepG2; 2.8 µM in the experiment with SK-N-SH; 16.3 µM with DU-145; 12.8 µM in the experiment with MCF7 [1].

Regarding `O=C1Nc2ccccc2C1(c1c[nH]c2ccc(Cl)cc12)c1c[nH]c2ccc(Cl)cc12`, the IC50 worked out at 8.3 µM in the experiment with A549, 14.6 µM in the experiment on HepG2, 9.4 µM in the experiment with SK-N-SH and 8.1 µM with DU-145. In addition, the result in the experiment with MCF7 [2] was inactive.

With `Cn1cc(C2(c3cn(C)c4ccccc34)C(=O)Nc3ccc(F)cc32)c2ccccc21`, the IC50 in the experiment on A549 was found to be 17.5 µM; with HepG2 it was 13 µM; in the experiment on SK-N-SH it was 6.5 µM; in the experiment on DU-145, 11 µM; in the experiment on MCF7 [1] it was 9.2 µM.

Regarding `O=C1Nc2ccc(F)cc2C1(c1c[nH]c2ccccc12)c1c[nH]c2ccccc12`, the IC50 was 12.7 µM in the experiment with A549; 6.6 µM with HepG2; 67.3 µM with SK-N-SH; 12.8 µM in the experiment on DU-145; 23.6 µM in the experiment with MCF7 [1].

As for `O=C1Nc2ccc(F)cc2C1(c1c[nH]c2ccc(Cl)cc12)c1c[nH]c2ccc(Cl)cc12`, the IC50 with A549 was 12.1 µM; with HepG2, 16.6 µM; with SK-N-SH it was 8.5 µM; with DU-145, 19.6 µM; in the experiment with MCF7 [1] it was 24.8 µM.

For the compound `COc1ccc2[nH]cc(C3(c4c[nH]c5ccc(OC)cc45)C(=O)Nc4ccc(F)cc43)c2c1`, the concentration for half-maximal inhibition (IC50) worked out at 10.6 µM in the experiment with A549, 36.6 µM with HepG2, 7 µM in the experiment on SK-N-SH and 3.6 µM in the experiment with DU-145. The outcome with MCF7 [2] was inactive.
